According to ChEMBL document CHEMBL1152353, “Pyrimido[5,4-e][1,2,4]triazine-5,7(1H,6H)-dione derivatives as novel small molecule chaperone amplifiers” (Bioorg Med Chem Lett, 2009):
Activity calls are given as the source filed them. The calls are words filed in the database; no cut-off is given here.

Key:
[1] = Cytotoxicity against human SK-N-SH cells after 72 hrs by MTS assay; format: cell-based
Outline: (§1)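 HeLa (8000 cells/well) or SK-N-SH (14,000 cells/well) cells seeded in DMEM with 10% FBS for 18 h. Compound added at 1:200 dilution, final 0.3 to 80 µM, 0.5% v/v DMSO. Exposure 72 h, then MTS/PMS for 4 h, SDS to 1.4% w/v, absorbance at 492 nm. CC50 = concentration giving half-maximal cytotoxicity.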

SK-N-SH [2] = assay: Cytoprotection against rotenone stress-induced toxicity in human SK-N-SH cells assessed as increase in cell viability after 48 hrs by MTS assay relative to control; format: functional; design: concentration or dose not given beside the values
Outline: (§2)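 SK-N-SH neuroblastoma cells (within passage 6) seeded in DMEM with 0.1% FBS for 18 h, then fresh medium with 200 nM rotenone (final) plus compound, 0.019 to 10 µM. Incubated 48 h, then MTS viability read. Cytoprotection expressed as viability increase over the rotenone DMSO control; EC50 = concentration giving half-maximal protection. Data averaged over multiple tests.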

[3] = target: T1, Heat shock factor protein 1 (Homo sapiens) (UniProt Q00613); assay: Amplification of HSF1 transcriptional activity in human HeLa cells assessed as granule formation pretreated for 3 hrs by immunocytochemical staining; format: cell-based
T1 sequence (whole entry): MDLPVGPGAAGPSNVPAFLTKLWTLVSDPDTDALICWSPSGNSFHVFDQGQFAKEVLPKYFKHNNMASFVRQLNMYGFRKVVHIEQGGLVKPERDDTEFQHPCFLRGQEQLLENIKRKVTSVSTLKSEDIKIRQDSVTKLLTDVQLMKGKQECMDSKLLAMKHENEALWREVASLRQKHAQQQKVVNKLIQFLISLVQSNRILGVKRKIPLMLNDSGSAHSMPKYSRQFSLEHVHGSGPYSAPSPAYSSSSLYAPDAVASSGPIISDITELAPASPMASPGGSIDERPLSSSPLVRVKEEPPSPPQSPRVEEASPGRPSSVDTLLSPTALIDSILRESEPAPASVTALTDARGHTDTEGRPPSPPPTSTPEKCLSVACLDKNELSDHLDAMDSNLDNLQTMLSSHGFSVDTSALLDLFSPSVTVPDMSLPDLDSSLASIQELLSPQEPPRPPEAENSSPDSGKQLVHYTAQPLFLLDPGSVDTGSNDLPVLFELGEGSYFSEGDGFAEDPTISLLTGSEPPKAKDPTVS
Outline: (§3)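 HeLa cells pretreated with compound 1 h, then mild heat shock 41 °C for 2 h, no recovery; control arm pretreated 3 h at 37 °C without heat shock. Compound diluted 200-fold, 0.3 to 80 µM range.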

[4] = (§4) Cytotoxicity against human HeLa cells after 72 hrs by MTS assay; format: cell-based; details: HeLa cells; outline: as §1
SK-N-SH [5] = assay: Cytoprotection against rotenone stress-induced toxicity in human SK-N-SH cells after 48 hrs by MTS assay; format: functional, cell-based; outline: as §2
SK-N-SH [6] = assay: Cytoprotection against rotenone stress-induced toxicity in human SK-N-SH cells at 1.25 uM after 48 hrs by MTS assay; format: functional; outline: as §2
SK-N-SH [7] = assay: Cytoprotection against rotenone stress-induced toxicity in human SK-N-SH cells at 0.63 uM after 48 hrs by MTS assay; format: functional; outline: as §2
SH-SY5Y [8] = assay: Cytoprotection against oxygen-glucose deprivation-induced cytotoxicity in human SH-SY5Y cells at 2.5 uM after 28 hrs by MTS assay; format: functional
Outline: (§5)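 SH-SY5Y cells plated on collagen I-coated wells, grown 16–24 h in complete medium, washed twice in deoxygenated glucose- and serum-free medium; compound added within 1 h before OGD. Chambers flushed with 95% N₂/5% CO₂, residual O₂ <1%, held at 37 °C for 28 h. MTS viability; cytoprotection = (MTS_compound − MTS_DMSO)/MTS_DMSO × 100% versus OGD DMSO control.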

SH-SY5Y [9] = assay: Cytoprotection against oxygen-glucose deprivation-induced cytotoxicity in human SH-SY5Y cells at 0.5 uM after 28 hrs by MTS assay; format: functional; outline: as §5
SH-SY5Y [10] = assay: Cytoprotection against oxygen-glucose deprivation-induced cytotoxicity in human SH-SY5Y cells at 1 uM after 28 hrs by MTS assay; format: functional; outline: as §5
[11] = target: T2, Heat shock factor protein 1 (Homo sapiens, UniProt Q00613); assay: Amplification of HSF1 transcriptional activity in human heat shock-induced HeLa cells assessed as granule formation treated 1 hr before heat shock challenge measured after 2 hrs without recovery time by immunocytochemical staining; format: cell-based
T2 sequence (Q00613 whole entry): T1 sequence (whole entry)
Outline: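 HeLa cells given compound 1 h before mild heat shock at 41 °C for 2 h, no recovery; compound diluted 200-fold, 0.3 to 80 µM. Unstressed control plates kept at 37 °C for 3 h. HSF1 immunocytochemical staining, imaged at 10×.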

HeLa [12] = assay: as §4; format: cell-based; details: hela, 72 h; outline: as §1
HeLa [13] = assay: Cytotoxicity against human HeLa cells at 80 uM after 72 hrs by MTS assay; format: cell-based; outline: as §1
SK-N-SH [14] = assay: Cytoprotection against rotenone stress-induced toxicity in human SK-N-SH cells assessed as increase in cell survival at 0.625 after 48 hrs by MTS assay relative to control; format: functional; outline: as §2
SK-N-SH [15] = assay: Cytoprotection against rotenone stress-induced toxicity in human SK-N-SH cells at 0.16 uM after 48 hrs by MTS assay; format: functional
Outline: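 SK-N-SH cells (within passage 6) seeded in DMEM with 0.1% FBS for 18 h, then fresh medium with rotenone (final 200 nM) plus compound (range from 0.019 up to 10). Incubated 48 h, viability by MTS; cytoprotection as viability increase over DMSO-plus-rotenone control.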

[16] = Therapeutic index, ratio of CC50 for human SK-N-SH cells to EC50 for human SK-N-SH cells; format: cell-based; details: read-out: Ratio CC50/EC50
[17] = Therapeutic index, ratio of […]; format: cell-based; details: read-out: FC
[18] = target: T1, Heat shock factor protein 1 (Homo sapiens); assay: Amplification of HSF1 transcriptional activity in human HeLa cells assessed as […] granule count at 80 uM by immunocytochemical staining; format: cell-based; outline: as §3
[19] = Homo sapiens, SK-N-SH, 48 h, read-out: EC50

Structure (SMILES)	CC50 at 72 h [1]	Activity (SK-N-SH [2])	Activity [3]	CC50 at 72 h [4]	EC50 (SK-N-SH [5]; [19])	further results
CC(C)Cn1nc(-c2nc3ccccc3s2)nc2c(=O)n(C)c(=O)nc1-2	3.7 µM	67%	inactive	7.9 µM	270 nM	–
CC(C)CCn1nc(-c2nc3ccccc3s2)nc2c(=O)n(C)c(=O)nc1-2	10.7 µM	44%	inactive	16.9 µM	240 nM	–
CCCCn1nc(-c2ccccc2)nc2c(=O)n(C)c(=O)nc1-2	9.8 µM	58%	inactive	18.5 µM	490 nM	–
CCCCn1nc(-c2ccc(C)o2)[n+]([O-])c2c(=O)n(C)c(=O)nc1-2	6.6 µM	49%	inactive	9 µM	–	Activity (SK-N-SH [6]): 49%
CCCCn1nc(-c2nccs2)nc2c(=O)n(C)c(=O)nc1-2	1.4 µM	55%	inactive	2.5 µM	–	Activity (SK-N-SH [7]): 55%; Activity (SH-SY5Y [8]): 39%; Activity (SH-SY5Y [9]): 7%; Activity (SH-SY5Y [10]): 23%
CCn1nc(-c2ccc[nH]2)nc2c(=O)n(C)c(=O)nc1-2	4.3 µM	44%	inactive	10.7 µM	680 nM	–
CCCCn1nc(-c2ncc[nH]2)nc2c(=O)n(C)c(=O)nc1-2	1.3 µM	56%	inactive	3.6 µM	300 nM	–
Cn1c(=O)nc2n(Cc3ccc(F)cc3)nc(-c3nc4ccccc4s3)nc-2c1=O	21.3 µM	inactive	inactive	23.4 µM	–	EC50 (SK-N-SH [5]; sk-n-sh): Not Active
Cn1c(=O)nc2[nH]nc(-c3cccs3)nc-2c1=O	–	inactive	–	–	–	EC50 [11]: Not Active; EC50 (SK-N-SH [5]; sk-n-sh): Not Active
CCn1nc(-c2ncc[nH]2)nc2c(=O)n(C)c(=O)nc1-2	3.6 µM	62%	inactive	11.9 µM	2710 nM	–
CCCCn1nc(-c2nc3ccccc3[nH]2)nc2c(=O)n(C)c(=O)nc1-2	13.1 µM	59%	inactive	–	1900 nM	Activity (HeLa [12]): Not Active; Activity (HeLa [13]): 76%
CCCCn1nc(-c2ccc3ccccc3n2)nc2c(=O)n(C)c(=O)nc1-2	4 µM	71%	inactive	9.5 µM	290 nM	Activity (SK-N-SH [14]): 103%
Cn1c(=O)nc2n(Cc3ccccc3)nc(-c3nc4ccccc4s3)nc-2c1=O	5.6 µM	27%	inactive	7.3 µM	2340 nM	–
CCCCn1nc(-c2ccc(C)s2)[n+]([O-])c2c(=O)n(C)c(=O)nc1-2	7.2 µM	27%	inactive	6.6 µM	190 nM	–
CCn1nc(-c2cccs2)nc2c(=O)n(C)c(=O)nc1-2	9.9 µM	53%	inactive	10.5 µM	410 nM	Activity (SH-SY5Y [8]): 14%; Activity (SH-SY5Y [9]): 18%; Activity (SH-SY5Y [10]): 48%
CCn1nc(-c2ccc(C)o2)nc2c(=O)n(C)c(=O)nc1-2	8.2 µM	50%	inactive	22.3 µM	1840 nM	–
CCn1nc(-c2ccc(C)s2)[n+]([O-])c2c(=O)n(C)c(=O)nc1-2	27.2 µM	57%	inactive	15 µM	1100 nM	–
CCn1nc(-c2ccc[nH]2)[n+]([O-])c2c(=O)n(C)c(=O)nc1-2	1.9 µM	35%	inactive	5.2 µM	170 nM	–
CCCCn1nc(-c2nc3ccccc3s2)nc2c(=O)n(C)c(=O)nc1-2	8.4 µM	53%	inactive	8.7 µM	230 nM	Activity (SH-SY5Y [8]): 80%; Activity (SH-SY5Y [9]): 14%; Activity (SH-SY5Y [10]): 38%
CCCCn1nc(-c2ccc(C)o2)nc2c(=O)n(C)c(=O)nc1-2	5.3 µM	23%	inactive	7.8 µM	330 nM	–
CC1=C(O)C(=O)C=C2C1=CC=C1[C@@]2(C)CC[C@@]2(C)[C@@H]3C[C@](C)(C(=O)O)CC[C@]3(C)CC[C@]12C [CELASTROL]	1.6 µM	24%	–	3 µM	–	Activity (SK-N-SH [15]): 24%; Activity (SH-SY5Y [8]): -22%; Activity (SH-SY5Y [9]): 8%; Activity (SH-SY5Y [10]): 18%
CCn1nc(-c2ccc(C)s2)nc2c(=O)n(C)c(=O)nc1-2	63.5 µM	50%	inactive	22.2 µM	1330 nM	selectivity ratio [16]: ≤ 48; selectivity ratio [17]: ≤ 7
CCCn1nc(-c2nc3ccccc3s2)nc2c(=O)n(C)c(=O)nc1-2	5.4 µM	55%	inactive	15.6 µM	550 nM	Activity [18]: 25%
Cn1c(=O)[nH]c2nnc(-c3cccs3)nc2c1=O	> 80 µM	–	–	> 80 µM	–	–
CCn1nc(-c2ccc(C)o2)[n+]([O-])c2c(=O)n(C)c(=O)nc1-2	3.3 µM	56%	inactive	9.8 µM	–	Activity (SK-N-SH [6]): 56%
CCn1nc(-c2ccco2)nc2c(=O)n(C)c(=O)nc1-2	2.8 µM	64%	inactive	5.6 µM	–	Activity (SK-N-SH [6]): 64%
CCCCn1nc(-c2ccc(C)s2)nc2c(=O)n(C)c(=O)nc1-2	18.2 µM	44%	inactive	15.3 µM	–	Activity (SK-N-SH [6]): 44%
CCCCn1nc(-c2ccc[nH]2)[n+]([O-])c2c(=O)n(C)c(=O)nc1-2	1.5 µM	49%	inactive	6.3 µM	640 nM	–
